The values below come from ChEMBL document CHEMBL3272163, “Synthesis and antiinflammatory activity of some 2-substituted 4- and 7-benzoxazoleacetic and alpha-methylacetic acids” (J Med Chem, 1977).

Data set [1] has as its system Rattus norvegicus. Nature of the data set: Antiinflammatory activity in rat assessed as carrageenan-induced foot edema at 2 x 50 mg/kg, po relative to control. Format: functional. In a few lines:
(§1)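 Rats were given carrageenan-induced foot edema by the Winter et al. method, modified as described in the paper's ref 1. Compound was dosed orally twice (dose × 2). The read-out was percent reduction of swelling relative to untreated controls, with significance given as p values.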

In data set [2] the test system is Rattus norvegicus. Put plainly: Antiinflammatory activity in rat assessed as carrageenan-induced foot edema at 2 x 100 mg/kg, po relative to control. In kind it is functional. The method in brief: as §1
Data set [3] is described as follows: Toxicity in po dosed mouse. In kind it is organism-based. The note with it: in vivo. In a few lines: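 Approximate LD50 in mice after oral dosing, in mg/kg.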
The nature of data set [4]: Dissociation constant, pKa of the compound in 75% EtOH. Format: physicochemical. The method in brief: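 pKa was determined in 75% EtOH, and values are reported to ±0.025.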
Data set [5] is described as follows: Octanol-water partition coefficient, P of the compound.
Data set [6] concerns Rattus norvegicus. Nature of the data set: Antiinflammatory activity in rat assessed as carrageenan-induced foot edema at 2 x 33 mg/kg, po relative to control. In kind it is functional. The method in brief:
as §1

Structures are written as SMILES.

On to `CC(C(=O)O)c1cccc2nc(-c3ccccc3)oc12` (configuration not stated), for which the Activity amounted to 26% in the data set with Rattus norvegicus [1] and 44% with Rattus norvegicus [2]. For the same compound, the LD50 in data set [3] amounted to 1200 mg/kg. The same compound displayed a pKa in data set [4] of 6.2. For the same compound, the P in data set [5] stood at 3.66.
In the case of `CC(C(=O)O)c1cccc2nc(-c3ccc(Cl)cc3)oc12` (configuration not stated), the Activity with Rattus norvegicus [2] stood at 16%. The same compound showed an LD50 in data set [3] of 1200 mg/kg. This compound returned a pKa in data set [4] of 6.25.
As for `C/C(=C1/SC(=S)NC1=O)c1cccc2oc(-c3ccccc3)nc12`, in the data set with Rattus norvegicus [2], the Activity came out at 9%. The LD50 in data set [3] was > 1600 mg/kg.
Take `C[C@]12CCC(=O)C=C1CC[C@@H]1[C@@H]2[C@@H](O)C[C@@]2(C)[C@H]1CC[C@]2(O)C(=O)CO` [HYDROCORTISONE]: the Activity with Rattus norvegicus [1] is 33%.
As to `O=C(O)Cc1cccc2oc(-c3ccccc3)nc12`, the Activity in the data set on Rattus norvegicus [2] came out at 28%. Also, in data set [3], the LD50 turned out to be 400 mg/kg. This compound also came in with a pKa in data set [4] of 6.3. In data set [5], this compound registered a P of 1.03.
As to `CC(C(=O)O)c1cccc2oc(-c3ccccc3)nc12` (configuration not stated), in the data set on Rattus norvegicus [1], the Activity is 1%. This compound had a P in data set [5] of 6.93.
In the case of `Cc1ccc(-c2nc3cccc(C(C)C(=O)O)c3o2)cc1` (configuration not stated), the Activity in the data set on Rattus norvegicus [2] stood at 10%. Besides, the LD50 in data set [3] was > 1600 mg/kg. In data set [4], this compound returned a pKa of 6.2. The P in data set [5] amounted to 8.94.
For the compound `CCCCC1C(=O)N(c2ccccc2)N(c2ccccc2)C1=O` [PHENYLBUTAZONE], the Activity in the data set with Rattus norvegicus [1] came out at 59%; in the data set on Rattus norvegicus [6], 52%.
For the compound `O=C(O)Cc1cccc2oc(-c3ccc(Cl)cc3)nc12`, the Activity in the data set with Rattus norvegicus [2] was 8%. This compound came in with an LD50 in data set [3] of 600 mg/kg. In data set [4], the pKa was 6.1. Besides, the P in data set [5] amounted to 9.28.
